Columns and labels:
Toll-like receptor 1/2 = Toll-like receptor 1/2 (Homo sapiens, UniProt O60603+Q15399); experiment: Agonist activity at TLR1/TLR2 in human THP-1 derived macrophages assessed as stimulation of TNF alpha release measured for 4 hrs by ELISA based assay relative to diprovocim-1; format: cell-based; parameters: Activity: concentration or dose not given beside the values; conditions: filed as agonist
Method in brief: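 THP-1 cells differentiated with 100 nM PMA in RPMI/10% FBS for 24 h, washed, then rested 24 h in fresh medium. Seeded at 0.5 × 10⁵ cells/well and exposed to graded compound concentrations for 4 h, with final DMSO held at 0.1%. LPS served as positive control and DMSO as negative control. Supernatant human TNF-α was read by ELISA. EC50 from duplicate means.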

[1] = target: Toll-like receptor 1/2 (Mus musculus) (UniProt Q9QUN7+Q9EPQ1); experiment: Agonist activity at TLR1/TLR2 in wild type C57BL/6J mouse macrophages assessed as stimulation of TNF alpha release measured for 4 hrs by ELISA based assay relative to diprovocim-1; format: cell-based; parameters: Activity: concentration or dose not given beside the values; conditions: Macrophage
Method in brief: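 Thioglycolate-elicited peritoneal macrophages from wild type C57BL/6J mice, harvested by PBS lavage 4 d after i.p. 4% thioglycolate. Cultured in DMEM/10% FBS at 37 °C, 5% CO2, seeded at 1 × 10⁵ cells/well and exposed to graded compound concentrations for 4 h, with final DMSO ≤0.5% held constant. LPS served as positive control. Supernatant mouse TNF-α was read by ELISA. EC50 from duplicate means.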

SMILES | Activity (Toll-like receptor 1/2) [%] | Activity [1] [%] | Activity ([1]; filed as agonist) [%]
O=C(O)CNC(=O)CCCCCCCCCCCNC(=O)[C@@H]1CN(C(=O)c2ccc(C(=O)N3C[C@@H](C(=O)N[C@H]4C[C@@H]4c4ccccc4)[C@H](C(=O)N[C@H]4C[C@@H]4c4ccccc4)C3)cc2)C[C@H]1C(=O)N[C@H]1C[C@@H]1c1ccccc1 | 110 | 30 | 
NCC(=O)OCCCCCCCCCCCCNC(=O)[C@@H]1CN(C(=O)c2ccc(C(=O)N3C[C@@H](C(=O)N[C@H]4C[C@@H]4c4ccccc4)[C@H](C(=O)N[C@H]4C[C@@H]4c4ccccc4)C3)cc2)C[C@H]1C(=O)N[C@H]1C[C@@H]1c1ccccc1 | 100 |  | 100
CNC(=O)CCCCCCCCCCCNC(=O)[C@@H]1CN(C(=O)c2ccc(C(=O)N3C[C@@H](C(=O)N[C@H]4C[C@@H]4c4ccccc4)[C@H](C(=O)N[C@H]4C[C@@H]4c4ccccc4)C3)cc2)C[C@H]1C(=O)N[C@H]1C[C@@H]1c1ccccc1 | 120 |  | 150
CC(C)(C)OC(=O)NCC(=O)NCCCCCCCCCCCCNC(=O)[C@@H]1CN(C(=O)c2ccc(C(=O)N3C[C@@H](C(=O)N[C@H]4C[C@@H]4c4ccccc4)[C@H](C(=O)N[C@H]4C[C@@H]4c4ccccc4)C3)cc2)C[C@H]1C(=O)N[C@H]1C[C@@H]1c1ccccc1 | 90 |  | 90
CC(C)(C)OC(=O)c1ccc(C(=O)NCCOCCCCCCCCCCCCNC(=O)[C@@H]2CN(C(=O)c3ccc(C(=O)N4C[C@@H](C(=O)N[C@H]5C[C@@H]5c5ccccc5)[C@H](C(=O)N[C@H]5C[C@@H]5c5ccccc5)C4)cc3)C[C@H]2C(=O)N[C@H]2C[C@@H]2c2ccccc2)cc1 | 110 |  | 160
O=C(OCCCCCCCCCCCCNC(=O)[C@@H]1CN(C(=O)c2ccc(C(=O)N3C[C@@H](C(=O)N[C@H]4C[C@@H]4c4ccccc4)[C@H](C(=O)N[C@H]4C[C@@H]4c4ccccc4)C3)cc2)C[C@H]1C(=O)N[C@H]1C[C@@H]1c1ccccc1)c1ccc(O)cc1 | 100 |  | 540
NCCCCCCCCCCCCNC(=O)[C@@H]1CN(C(=O)c2ccc(C(=O)N3C[C@@H](C(=O)N[C@H]4C[C@@H]4c4ccccc4)[C@H](C(=O)N[C@H]4C[C@@H]4c4ccccc4)C3)cc2)C[C@H]1C(=O)N[C@H]1C[C@@H]1c1ccccc1 | 140 |  | 130
CC(C)(C)OC(=O)NCCOCCCCCCCCCCCCNC(=O)[C@@H]1CN(C(=O)c2ccc(C(=O)N3C[C@@H](C(=O)N[C@H]4C[C@@H]4c4ccccc4)[C@H](C(=O)N[C@H]4C[C@@H]4c4ccccc4)C3)cc2)C[C@H]1C(=O)N[C@H]1C[C@@H]1c1ccccc1 | 100 |  | 220
CC(C)(C)OC(=O)N[C@@H](CSCc1ccccc1)C(=O)OCCCCCCCCCCCCNC(=O)[C@@H]1CN(C(=O)c2ccc(C(=O)N3C[C@@H](C(=O)N[C@H]4C[C@@H]4c4ccccc4)[C@H](C(=O)N[C@H]4C[C@@H]4c4ccccc4)C3)cc2)C[C@H]1C(=O)N[C@H]1C[C@@H]1c1ccccc1 | 100 |  | 200
N#CCC(=O)OCCCCCCCCCCCCNC(=O)[C@@H]1CN(C(=O)c2ccc(C(=O)N3C[C@@H](C(=O)N[C@H]4C[C@@H]4c4ccccc4)[C@H](C(=O)N[C@H]4C[C@@H]4c4ccccc4)C3)cc2)C[C@H]1C(=O)N[C@H]1C[C@@H]1c1ccccc1 | 130 |  | 120
O=C(NCCCCCCCCCCCCOCc1ccc([N+](=O)[O-])cc1)[C@@H]1CN(C(=O)c2ccc(C(=O)N3C[C@@H](C(=O)N[C@H]4C[C@@H]4c4ccccc4)[C@H](C(=O)N[C@H]4C[C@@H]4c4ccccc4)C3)cc2)C[C@H]1C(=O)N[C@H]1C[C@@H]1c1ccccc1 | 110 |  | 230
O=C(O)c1ccc(C(=O)NCCOCCCCCCCCCCCCNC(=O)[C@@H]2CN(C(=O)c3ccc(C(=O)N4C[C@@H](C(=O)N[C@H]5C[C@@H]5c5ccccc5)[C@H](C(=O)N[C@H]5C[C@@H]5c5ccccc5)C4)cc3)C[C@H]2C(=O)N[C@H]2C[C@@H]2c2ccccc2)cc1 | 100 |  | 50
O=C(COCc1ccccc1)OCCCCCCCCCCCCNC(=O)[C@@H]1CN(C(=O)c2ccc(C(=O)N3C[C@@H](C(=O)N[C@H]4C[C@@H]4c4ccccc4)[C@H](C(=O)N[C@H]4C[C@@H]4c4ccccc4)C3)cc2)C[C@H]1C(=O)N[C@H]1C[C@@H]1c1ccccc1 | 130 |  | 220
Nc1ccc(COCCCCCCCCCCCCNC(=O)[C@@H]2CN(C(=O)c3ccc(C(=O)N4C[C@@H](C(=O)N[C@H]5C[C@@H]5c5ccccc5)[C@H](C(=O)N[C@H]5C[C@@H]5c5ccccc5)C4)cc3)C[C@H]2C(=O)N[C@H]2C[C@@H]2c2ccccc2)cc1 | 90 |  | 130
CC(C)(C)OC(=O)N[C@@H](CCCCNC(=O)OCC1c2ccccc2-c2ccccc21)C(=O)OCCCCCCCCCCCCNC(=O)[C@@H]1CN(C(=O)c2ccc(C(=O)N3C[C@@H](C(=O)N[C@H]4C[C@@H]4c4ccccc4)[C@H](C(=O)N[C@H]4C[C@@H]4c4ccccc4)C3)cc2)C[C@H]1C(=O)N[C@H]1C[C@@H]1c1ccccc1 | 100 |  | 200
CC(C)[C@H](NC(=O)OC(C)(C)C)C(=O)OCCCCCCCCCCCCNC(=O)[C@@H]1CN(C(=O)c2ccc(C(=O)N3C[C@@H](C(=O)N[C@H]4C[C@@H]4c4ccccc4)[C@H](C(=O)N[C@H]4C[C@@H]4c4ccccc4)C3)cc2)C[C@H]1C(=O)N[C@H]1C[C@@H]1c1ccccc1 | 100 |  | 180
CC(=O)OCCCCCCCCCCCCNC(=O)[C@@H]1CN(C(=O)c2ccc(C(=O)N3C[C@@H](C(=O)N[C@H]4C[C@@H]4c4ccccc4)[C@H](C(=O)N[C@H]4C[C@@H]4c4ccccc4)C3)cc2)C[C@H]1C(=O)N[C@H]1C[C@@H]1c1ccccc1 | 90 |  | 140
CC[C@H](C)[C@H](NC(=O)OC(C)(C)C)C(=O)OCCCCCCCCCCCCNC(=O)[C@@H]1CN(C(=O)c2ccc(C(=O)N3C[C@@H](C(=O)N[C@H]4C[C@@H]4c4ccccc4)[C@H](C(=O)N[C@H]4C[C@@H]4c4ccccc4)C3)cc2)C[C@H]1C(=O)N[C@H]1C[C@@H]1c1ccccc1 | 100 |  | 140
CC(C)(C)OC(=O)c1ccc(C(=O)OCCCCCCCCCCCCNC(=O)[C@@H]2CN(C(=O)c3ccc(C(=O)N4C[C@@H](C(=O)N[C@H]5C[C@@H]5c5ccccc5)[C@H](C(=O)N[C@H]5C[C@@H]5c5ccccc5)C4)cc3)C[C@H]2C(=O)N[C@H]2C[C@@H]2c2ccccc2)cc1 | 90 |  | 190

Next, values leading:

Activity (Toll-like receptor 1/2) [%] | Activity [1] [%] | Activity ([1]; filed as agonist) [%] | SMILES
100 |  | 270 | CC(C)(C)OC(=O)COCCCCCCCCCCCCNC(=O)[C@@H]1CN(C(=O)c2ccc(C(=O)N3C[C@@H](C(=O)N[C@H]4C[C@@H]4c4ccccc4)[C@H](C(=O)N[C@H]4C[C@@H]4c4ccccc4)C3)cc2)C[C@H]1C(=O)N[C@H]1C[C@@H]1c1ccccc1
100 |  | 220 | CC(C)(C)OC(=O)NNC(=O)OCCCCCCCCCCCCNC(=O)[C@@H]1CN(C(=O)c2ccc(C(=O)N3C[C@@H](C(=O)N[C@H]4C[C@@H]4c4ccccc4)[C@H](C(=O)N[C@H]4C[C@@H]4c4ccccc4)C3)cc2)C[C@H]1C(=O)N[C@H]1C[C@@H]1c1ccccc1
110 |  | 400 | CC(C)(C)OC(=O)C(=O)NCC(=O)OCCCCCCCCCCCCNC(=O)[C@@H]1CN(C(=O)c2ccc(C(=O)N3C[C@@H](C(=O)N[C@H]4C[C@@H]4c4ccccc4)[C@H](C(=O)N[C@H]4C[C@@H]4c4ccccc4)C3)cc2)C[C@H]1C(=O)N[C@H]1C[C@@H]1c1ccccc1
70 |  | 120 | CC(C)(C)OC(=O)NCCCCCCCCCCCCNC(=O)[C@@H]1CN(C(=O)c2ccc(C(=O)N3C[C@@H](C(=O)N[C@H]4C[C@@H]4c4ccccc4)[C@H](C(=O)N[C@H]4C[C@@H]4c4ccccc4)C3)cc2)C[C@H]1C(=O)N[C@H]1C[C@@H]1c1ccccc1
100 |  | 110 | CN(CC(=O)OCCCCCCCCCCCCNC(=O)[C@@H]1CN(C(=O)c2ccc(C(=O)N3C[C@@H](C(=O)N[C@H]4C[C@@H]4c4ccccc4)[C@H](C(=O)N[C@H]4C[C@@H]4c4ccccc4)C3)cc2)C[C@H]1C(=O)N[C@H]1C[C@@H]1c1ccccc1)C(=O)OC(C)(C)C
100 |  | 70 | CC(C)(C)OC(=O)CNC(=O)CCCCCCCCCCCNC(=O)[C@@H]1CN(C(=O)c2ccc(C(=O)N3C[C@@H](C(=O)N[C@H]4C[C@@H]4c4ccccc4)[C@H](C(=O)N[C@H]4C[C@@H]4c4ccccc4)C3)cc2)C[C@H]1C(=O)N[C@H]1C[C@@H]1c1ccccc1
90 |  | 180 | CC(=O)NCC(=O)OCCCCCCCCCCCCNC(=O)[C@@H]1CN(C(=O)c2ccc(C(=O)N3C[C@@H](C(=O)N[C@H]4C[C@@H]4c4ccccc4)[C@H](C(=O)N[C@H]4C[C@@H]4c4ccccc4)C3)cc2)C[C@H]1C(=O)N[C@H]1C[C@@H]1c1ccccc1
100 |  | 60 | O=C(O)/C=C/C(=O)NCC(=O)OCCCCCCCCCCCCNC(=O)[C@@H]1CN(C(=O)c2ccc(C(=O)N3C[C@@H](C(=O)N[C@H]4C[C@@H]4c4ccccc4)[C@H](C(=O)N[C@H]4C[C@@H]4c4ccccc4)C3)cc2)C[C@H]1C(=O)N[C@H]1C[C@@H]1c1ccccc1
100 |  | 130 | CC(C)(C)OC(=O)c1ccc(C(=O)NCC(=O)OCCCCCCCCCCCCNC(=O)[C@@H]2CN(C(=O)c3ccc(C(=O)N4C[C@@H](C(=O)N[C@H]5C[C@@H]5c5ccccc5)[C@H](C(=O)N[C@H]5C[C@@H]5c5ccccc5)C4)cc3)C[C@H]2C(=O)N[C@H]2C[C@@H]2c2ccccc2)cc1

— ChEMBL document CHEMBL5143728, “Next-Generation Diprovocims with Potent Human and Murine TLR1/TLR2 Agonist Activity That Activate the Innate and Adaptive Immune Response” (J Med Chem, 2022)
